Screens (PubChem)
MEKK2mut PB1 HTS: signal of MEK5 binding to mutant human MEKK2 PB1 domain | hit rate 0.35% among 290,000 | percent response, % at 10 µM | bead flow cytometry, Alexa488-MEK5 binding to MEKK2 mutant; in the data active means percent response above about 24%, passing the limit was not always enough
MEKK2 WT-MEK5: raises or lowers MEK5 binding to wildtype human MEKK2 PB1 domain; Q9Y2U5; bead flow cytometry, Alexa488-MEK5 binding to MEKK2 WT; actives lie on both sides; binding response (% of control), % at 10 µM; hit rate 1.1% among 290,000; in the data active means binding response below about 67% or above about 130%
T cruzi repl: blocks replication of Trypanosoma cruzi. T. cruzi beta-gal in NIH3T3, luminescence, 90 h. hit rate 1.4% among 300,000. inhibition, % (no concentration beside the values);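 active means mean inhibition across valid replicates above about 55%, limit read from the data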;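 further: signal also drops with host cell toxicity which is not excluded here; higher percent means less beta-gal luminescence so fewer parasites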
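Assay system: NIH/3T3 host cells with β-galactosidase reporter T. cruzi; input: 5,000 host fibroblasts per well; compound: single 50 nL compound addition per well in DMSO; timing: ≥90 h infection period, 3 h prior cell attachment; measured by: GalScreen β-gal luminescence, detergent lysis, 60 min; evaluation: percent inhibition of parasite-derived β-gal signal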
MEKK3 PB1 HTS: raises or lowers MEK5 binding to the human MEKK3 PB1 domain; Q99759; bead-based flow cytometry, Alexa488-MEK5 binding to MEKK3; actives lie on both sides; 0 = blocked by unlabeled MEK5, 100 = vehicle; binding response (% of control), % at 10 µM; hit rate 1.4% among 290,000;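 active means binding response more than 3 SD above or below the average of its plate-row segment, actives on both sides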;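 further: Alexa488 bead fluorescence after subtracting the streptavidin-only scavenger bead signal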
Target sequence (Q99759 whole entry, looked up, the tested form may be a part): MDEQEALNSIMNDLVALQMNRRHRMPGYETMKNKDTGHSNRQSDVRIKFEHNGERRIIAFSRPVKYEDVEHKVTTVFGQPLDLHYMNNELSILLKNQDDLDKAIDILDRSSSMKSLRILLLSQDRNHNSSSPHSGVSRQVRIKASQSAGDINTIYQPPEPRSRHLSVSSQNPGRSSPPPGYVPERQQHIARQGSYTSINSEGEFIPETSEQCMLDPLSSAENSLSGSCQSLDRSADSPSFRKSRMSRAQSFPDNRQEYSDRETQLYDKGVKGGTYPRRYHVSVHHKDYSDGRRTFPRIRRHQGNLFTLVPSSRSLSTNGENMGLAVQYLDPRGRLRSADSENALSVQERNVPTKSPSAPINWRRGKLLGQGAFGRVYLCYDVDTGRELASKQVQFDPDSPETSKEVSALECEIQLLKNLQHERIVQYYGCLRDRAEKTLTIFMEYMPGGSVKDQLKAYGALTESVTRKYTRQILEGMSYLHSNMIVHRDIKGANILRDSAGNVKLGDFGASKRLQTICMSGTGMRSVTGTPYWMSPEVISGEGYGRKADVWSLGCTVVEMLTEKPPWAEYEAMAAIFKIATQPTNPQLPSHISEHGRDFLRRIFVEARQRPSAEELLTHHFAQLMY
HCV NS3 hel inh: HCV NS3 helicase inhibition; hit rate 0.56% among 290,000; NS3 helicase DNA unwinding, Cy5 molecular beacon fluorescence; inhibition, % at 10.9 µM;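 active means inhibition above the mean of all tested compounds plus 3 SD, set per campaign, cut at about 35% in these data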
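Compound dosing – single dose, 10.9 µM nominal final, DMSO 0.8% final · System – NS3 helicase fragment of HCV · Buffer or medium – MOPS pH 6.5, MgCl2, DTT, Tween20, BSA · Signal – Cy5 beacon fluorescence read at start and 1 h · Also added – annealed dual-labelled DNA beacon duplex, ATP-started · Schedule – 1 h at 25 °C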
FID counter: fluorescent intercalator displacement, NS3 helicase counter-screen; DNA fluorescent intercalator displacement, fluorescence; hit rate 0.17% among 290,000; inhibition, % at 7.9 µM; in the data active means inhibition above about 37%;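 further: higher means more ethidium bromide displaced from hairpin DNA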
MEKK2wt confirm: raises or lowers MEK5 binding to wildtype human MEKK2, retest; bead flow cytometry, Alexa488-MEK5 binding to MEKK2 WT; actives lie on both sides; hit rate 2.4% among 5,900; shares compounds with MEKK3 PB1 HTS; binding response (% of control), % at 10 µM; in the data active means binding response below about 16% or above about 210%; inactive means in between
MEKK2mut confirm: signal of MEK5 binding to mutant human MEKK2, retest; bead flow cytometry, Alexa488-MEK5 binding to MEKK2 mutant; percent response, % at 10 µM; hit rate 2% among 5,900; shares compounds with MEKK3 PB1 HTS; in the data active means percent response mostly above about 71%, no sharp cut-off; inactive means mostly below about 38%;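 further: higher means compound restores mutant binding toward wildtype level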
MEKK3 confirm: confirmation of inhibitors of MEK5 binding to human MEKK3; binding response (% of control), % at 10 µM; shares compounds with MEKK3 PB1 HTS; hit rate 1.8% among 5,900; bead flow cytometry, Alexa488-MEK5 binding to MEKK3; hits give low values;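 active means binding response below 72% of control, or above a set upper limit, though filed actives all read lower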
Of the large screens only hits and unclear results are named; the others gave an inactive call (follow-up assays come after a bar, where shown); [ ] = dose if it differs, or a comment. An excerpt weighted towards active compounds, which were near 4.1% of everything screened.

CC1CCCC(C)N1CCCNC(=O)c1ccc2nc(N3CCOCC3)sc2c1 (stereo unspecified)	none
Cc1cc2oc(=O)cc(CN3CCN(S(=O)(=O)c4ccc5c(c4)OCCO5)CC3)c2cc1C	none
Cc1nn(-c2ccccc2)nc1C(=O)Nc1nnc(C(F)(F)F)s1	none
CC(C)(C)N=C1SCC(C)(/C=N/O)S1 (stereo unspecified)	none
CCN(CC)CCOC(=O)c1ccc(N/C=C(/C#N)c2nc(-c3cc4ccccc4oc3=O)cs2)cc1	MEKK2 WT-MEK5 36[inhibitor], MEKK3 PB1 HTS 15[inhibitor] | MEKK2wt confirm 14[inhibitor] | MEKK2mut confirm inactive | MEKK3 confirm 13
c1ccc(CN2CCN(c3nc(NCc4ccco4)c4ccccc4n3)CC2)cc1	MEKK2 WT-MEK5 168.0 | MEKK2wt confirm inactive | MEKK2mut confirm inactive | MEKK3 confirm inactive
O=C(/C=C/c1ccc(O)cc1)c1ccccc1	none
Nc1nc(NCc2ccccc2)nc(NCc2ccccc2)c1[N+](=O)[O-]	MEKK3 PB1 HTS 152.0 | MEKK2wt confirm inactive | MEKK2mut confirm inactive | MEKK3 confirm inactive
COc1ccc(C(CNC(=O)COc2ccc(Cl)c(C)c2)N2CCCCC2)cc1 (stereo unspecified)	none
Cc1ccc(O)c(N=Nc2ccc(S(=O)(=O)N3CCCC3)cc2)c1	MEKK3 PB1 HTS 132 | MEKK2wt confirm inactive | MEKK2mut confirm inactive | MEKK3 confirm inactive
CC(=O)Nc1cc(-c2ccc(Cl)cc2)[nH]n1	none
Cc1ccc(C(=O)NCC(=O)OCC(=O)/C=C2\N(C)c3ccccc3C2(C)C)cc1C	none
O=C(NCc1ccco1)NC12CC3CC(CC(C3)C1)C2	MEKK3 PB1 HTS 81[inhibitor] | MEKK2wt confirm inactive | MEKK2mut confirm inactive | MEKK3 confirm inactive
Cc1cc(C)n(-c2nc(SCCN(C)C)c3c4c(sc3n2)CCCC4)n1	MEKK2mut PB1 HTS 49.0, MEKK2 WT-MEK5 211.0, MEKK3 PB1 HTS 124.0 | MEKK2wt confirm inactive | MEKK2mut confirm inactive | MEKK3 confirm inactive
Cc1ccc(C)c2c1cc(C)c1nnc(SCC(=O)c3cccs3)n12	MEKK3 PB1 HTS 148 | MEKK2wt confirm inactive | MEKK2mut confirm inactive | MEKK3 confirm inactive
COc1ccc(-c2cc(C(F)(F)F)n3nc(C(=O)NCc4ccco4)cc3n2)cc1	none
CCCN1C(=O)/C(=N\OCC(=O)NCC(F)(F)F)c2ccccc21	none
Nc1c(C(=O)c2ccccc2O)cnn1-c1ccc(S(=O)(=O)N2CCOCC2)cc1[N+](=O)[O-]	none
O=C(/C=C/c1ccco1)Nc1cccc2cccnc12	MEKK3 PB1 HTS 62[inhibitor] | MEKK2wt confirm inactive | MEKK2mut confirm inactive | MEKK3 confirm inactive
c1ccc2nc3ccccc3nc2c1	MEKK3 PB1 HTS 46.0[inhibitor] | MEKK2wt confirm inactive | MEKK2mut confirm inactive | MEKK3 confirm inactive
CCOC(=O)/C(C#N)=C\c1c(OCC)n(CC)c2ccccc12	MEKK3 PB1 HTS 134 | MEKK2wt confirm inactive | MEKK2mut confirm inactive | MEKK3 confirm inactive
COc1ccccc1OCc1nc(C#N)c(NCCCn2ccnc2)o1	none
